{"data": "Assay results gathered from unrelated publications", "CDK2": "Cyclin-dependent kinase 2 (CDK2, Homo sapiens, UniProt P24941)", "CDK2 with cyclin E": "Cyclin-dependent kinase 2, with cyclin E (CDK2, Homo sapiens, UniProt P24941)", "CDK2 with cyclin A": "Cyclin-dependent kinase 2, with cyclin A (CDK2, Homo sapiens, UniProt P24941)", "note": "Each line is one published result; the experiments were not run side by side."}
{"SMILES": "C[C@H](c1ccnc(Nc2nc3ccc(-c4cc(N(C)C)ncn4)cc3[nH]2)c1)N1CCN(C(=O)CC(F)(F)F)CC1", "target": "CDK2", "test": "cell-free assay, competition with immobilised ligand", "setting": "0.1 µM", "measurement": "remaining binding", "value": "100%"}
{"SMILES": "N#Cc1c(NC(=O)c2cccc3ccccc23)sc2c1CCCC2", "target": "CDK2 with cyclin E", "test": "cell-free assay", "setting": "0.5 µM", "measurement": "remaining signal", "value": "89.1%"}
{"SMILES": "CC1(C)NC(=O)c2[nH]c3c(Cl)c(Cl)ccc3c2C1C#N (stereo not drawn)", "target": "CDK2", "test": "thermal stability, DSF", "setting": "10 µM", "measurement": "ΔTm", "value": "-0.3 °C"}
{"SMILES": "FC(F)(F)Oc1cccc(-c2cnc3ccc(-c4ccncc4)nn23)c1", "target": "CDK2 with cyclin A", "test": "enzyme activity, inhibitor, radiometric", "setting": "1 µM", "measurement": "activity vs control", "value": "26%"}
{"SMILES": "Cc1ccc(NC(=O)c2ccc(C)c(C(F)(F)F)c2)cc1C#Cc1nn(C2CCC(O)CC2)c2ncnc(N)c12 (stereo not drawn)", "target": "CDK2 with cyclin A", "test": "cell-free assay", "setting": "10 µM", "measurement": "remaining signal", "value": "100%"}
{"SMILES": "CS(=O)(=O)c1cc(C2(NC(=O)c3cncc4c3cnn4-c3ccc(F)cc3)CC2)ccn1", "target": "CDK2", "test": "cell-free assay, competition with immobilised ligand", "setting": "1 µM", "measurement": "remaining binding", "value": "94%"}
{"SMILES": "O=C(Nc1cnn(-c2csc(C(=O)NC3COC3)c2)c1)Nc1c(F)cccc1Cl", "target": "CDK2 with cyclin A", "test": "enzyme activity, inhibitor", "setting": "5 µM", "measurement": "remaining activity", "value": "93.8%"}
{"SMILES": "CC(C)(O)[C@H]1CC[C@H](Nc2ccc3ncc(-c4cccc(C(F)(F)F)c4)n3n2)CC1", "target": "Cyclin-dependent kinase 2, with cyclin A1 (CDK2, Homo sapiens, UniProt P24941)", "test": "enzyme activity, inhibitor", "setting": "1 µM", "measurement": "remaining activity", "value": "78.5%"}
{"SMILES": "CC(C)CC(=O)N1CCc2nc(-c3ccc(Br)cc3)nc(N(C)Cc3ccccc3)c2C1", "target": "CDK2", "test": "cell-free assay, competition with immobilised ligand", "setting": "0.1 µM", "measurement": "remaining binding", "value": "80%"}
{"SMILES": "Cc1sc(C(=O)NC2COC2)cc1-n1cc(NC(=O)Nc2c(F)cccc2Cl)cn1", "target": "Cyclin-dependent kinase 2, with cyclin O (CDK2, Homo sapiens, UniProt P24941)", "test": "enzyme activity, inhibitor", "setting": "10 µM", "measurement": "remaining activity", "value": "105%"}
{"SMILES": "Cn1c2c(c3ccc(Cl)c(Cl)c31)C(C#N)C(C)(C)NC2=O (stereo not drawn)", "target": "CDK2", "test": "thermal stability, DSF", "setting": "10 µM", "measurement": "ΔTm", "value": "0.5 °C"}
{"SMILES": "O=C1NC(=O)c2cc(Nc3ccc(F)cc3)c(Nc3ccc(F)cc3)cc21", "target": "CDK2 with cyclin E", "test": "cell-free assay", "setting": "0.5 µM", "measurement": "remaining signal", "value": "94.3%"}
{"SMILES": "Cn1c2c(c3ccc(Cl)c(Cl)c31)C(C#N)C1(CCCC1)NC2=O (stereo not drawn)", "target": "CDK2", "test": "thermal stability, DSF", "setting": "10 µM", "measurement": "ΔTm", "value": "-0.5 °C"}
{"SMILES": "COc1cc2c(cc1OC)-c1[nH]nc(Nc3cccc(F)c3)c1C2", "target": "CDK2 with cyclin A", "test": "cell-free assay", "setting": "0.5 µM", "measurement": "remaining signal", "value": "87.5%"}
{"SMILES": "Cn1c2c(c3ccc(Cl)c(Cl)c31)C(C#N)C1(CCOCC1)NC2=O (stereo not drawn)", "target": "CDK2", "test": "thermal stability, DSF", "setting": "10 µM", "measurement": "ΔTm", "value": "0 °C"}
{"SMILES": "COc1cc2c(Nc3ccc(Br)cc3F)ncnc2cc1OCC1CCN(C)CC1", "target": "CDK2 with cyclin E", "test": "cell-free assay", "setting": "0.5 µM", "measurement": "remaining signal", "value": "101%"}
{"SMILES": "Cn1cc(Cl)c2c(Oc3c(F)cc(Nc4cc(Cl)nc(N)n4)cc3F)ccnc21", "target": "CDK2", "test": "cell-free assay, competition with immobilised ligand", "setting": "0.1 µM", "measurement": "remaining binding", "value": "100%"}
{"SMILES": "N#CCCc1ccc2c(c1)-c1[nH]c3ccc([N+](=O)[O-])cc3c1CC(=O)N2", "target": "CDK2 with cyclin A", "test": "cell-free assay", "setting": "0.5 µM", "measurement": "remaining signal", "value": "2.93%"}
{"SMILES": "Cn1c2c(Cl)c(Cl)ccc2c2cc(N)[nH]c(=O)c21", "target": "CDK2", "test": "thermal stability, DSF", "setting": "10 µM", "measurement": "ΔTm", "value": "2.2 °C"}
{"SMILES": "Cc1cc(NC(=O)c2cccc3cc(-c4cccc5[nH]nc(N)c45)ccc23)ccc1F", "target": "CDK2 with cyclin A", "test": "enzyme activity, inhibitor", "setting": "0.1 µM", "measurement": "activity vs control", "value": "100%"}
{"SMILES": "Cc1nc(N2CC[C@@H](O)C2)ncc1-c1cc(C(F)(F)F)cc2[nH]ncc12", "target": "CDK2", "test": "binding, competition with immobilised ligand", "setting": "1 µM", "measurement": "remaining binding", "value": "94%"}
{"SMILES": "Nc1ncnc2occ(-c3ccc(NC(=O)Nc4cc(C(F)(F)F)ccc4F)cc3)c12", "target": "CDK2", "test": "cell-free assay, inhibitor", "setting": "20 µM", "measurement": "remaining signal", "value": "0.1%"}
{"SMILES": "NS(=O)(=O)c1cc(NC(=O)Cc2ccccc2)ccc1Oc1cccc(Cl)c1", "target": "CDK2", "test": "cell-free assay, competition with immobilised ligand", "setting": "1 µM", "measurement": "remaining binding", "value": "100%"}
{"SMILES": "CN(C)C1CCN(CC#Cc2nn(C3CCCC3)c3nc(NCc4ccccc4)ncc23)C1 (stereo not drawn)", "target": "CDK2 with cyclin A", "test": "enzyme activity, inhibitor, FRET", "setting": "1 µM", "measurement": "inhibition", "value": "9%"}
{"SMILES": "CC(C)[C@H](CO)Nc1nc(Nc2cccc(Cl)c2)c2ncn(C(C)C)c2n1", "target": "CDK2 with cyclin E", "test": "cell-free assay", "setting": "0.5 µM", "measurement": "remaining signal", "value": "9.88%"}
{"SMILES": "O=C(Nc1cnn(-c2csc(C(=O)NC3COC3)c2)c1)Nc1ccccc1Cl", "target": "CDK2 with cyclin E", "test": "enzyme activity, inhibitor", "setting": "5 µM", "measurement": "remaining activity", "value": "99%"}
{"SMILES": "CS(=O)(=O)CCNCc1ccc(-c2ccc3ncnc(Nc4ccc(OCc5cccc(F)c5)c(Cl)c4)c3c2)o1", "target": "CDK2 with cyclin E", "test": "cell-free assay", "setting": "0.5 µM", "measurement": "remaining signal", "value": "98.8%"}
{"SMILES": "CC(C)c1ccc(NC(=O)c2cccs2)c(-c2nc3ccccc3[nH]c2=O)c1", "target": "CDK2 with cyclin E", "test": "enzyme activity, inhibitor", "setting": "1 µM", "measurement": "activity vs control", "value": "98%"}
{"SMILES": "Cc1c[nH]c2nccc(Oc3c(F)cc(Nc4cc(Cl)nc(N)n4)cc3F)c12", "target": "CDK2", "test": "cell-free assay, competition with immobilised ligand", "setting": "0.1 µM", "measurement": "remaining binding", "value": "99%"}
{"SMILES": "COc1cc(OC)c(C=C2C(O)=Nc3ccccc32)c(OC)c1", "target": "CDK2 with cyclin A", "test": "cell-free assay", "setting": "0.5 µM", "measurement": "remaining signal", "value": "96.3%"}
{"SMILES": "Cc1ccc(C(=O)NCc2ccsc2)cc1C#Cc1cn(C(C)C)c2ncnc(N)c12", "target": "CDK2 with cyclin A", "test": "enzyme activity, inhibitor", "setting": "1 µM", "measurement": "activity vs control", "value": "94%"}
{"SMILES": "CCN1CCC2(CC1)NC(=O)c1c(c3ccc(Cl)c(Cl)c3n1C)C2C#N (racemic)", "target": "CDK2", "test": "thermal stability, DSF", "setting": "10 µM", "measurement": "ΔTm", "value": "0 °C"}
{"SMILES": "CCS(=O)(=O)c1cc2cc(C[C@@](O)(CC(C)(C)c3ccc(F)cc3C(N)=O)C(F)(F)F)[nH]c2cn1", "target": "CDK2", "test": "cell-free assay, competition with immobilised ligand", "setting": "1 µM", "measurement": "remaining binding", "value": "96%"}
